Results collected from several papers.
Compare with care: the assays were run in different laboratories.
Target: Homeodomain-interacting protein kinase 2 (HIPK2, Homo sapiens, UniProt Q9H2X6)

`N[C@H]1CCN(c2nccc(-c3cnn4ncccc34)n2)C1` has a remaining binding of 98% (binding; 1 µM).
With `C[C@H](NC(=O)c1cnc2n1[C@](C)(Cc1ccc(C#N)cc1)C(=O)N2c1cc(Cl)c(F)c(Cl)c1)C(=O)NC1(c2ccccn2)CC1` the remaining binding was 100% (cell-free assay; competition with immobilised ligand; 1 µM).
The remaining binding of `COc1ncc2cc3ccccc3nc2c1C#N` is reported as 98% (cell-free assay; competition with immobilised ligand; 5 µM).
`CC(C)(O)c1cncc(-c2nc3ccc(F)cc3n2C2CC2)c1` gave a remaining binding of 100% (cell-free assay; competition with immobilised ligand; 1 µM).
With `C[C@H]1CCN(c2nccc(-c3cnn4ncccc34)n2)C1` the remaining binding was 45% (binding; 1 µM).
For `CN(C)C(=O)Cn1cc(-c2nc(C3(c4ccc(-c5cnc(N)nc5)cc4)CC3)no2)cn1`, the remaining binding was 94% (cell-free assay; competition with immobilised ligand; 1 µM).
`O=C(c1ccc(Nc2nccc(-c3cc4ccccc4s3)n2)cc1)N1CCC(N2CCCC2)CC1` has a remaining binding of 8.8% (binding; competition with immobilised ligand; 1 µM).
For `CC1CCCN1c1nccc(-c2cnn3ncccc23)n1` (stereo not shown), the remaining binding was 100% (binding; 1 µM).
For `CCC(=O)N[C@@H]1CC[C@H](C(=O)N(C)c2ccc(-c3nc4ccccc4o3)cc2)C1`, the remaining binding was 100% (cell-free assay; competition with immobilised ligand; 1 µM).
With `CCN1CCN(Cc2ccc(C(=O)Nc3ccc(C)c(Oc4ccc5c(c4)CC(=O)N5)c3)cc2C(F)(F)F)CC1` the remaining binding was 100% (binding; competition with immobilised ligand; 1 µM).
The remaining binding of `CN(C)c1nccc(-c2cnn3ncccc23)n1` is reported as 49% (binding; 1 µM).
`O=C(NCC1CCOCC1)c1n[nH]cc1NC(=O)c1c(F)cccc1F` gave a remaining binding of 100% (binding; competition with immobilised ligand; 1 µM).
The remaining binding of `O=C(O)[C@H]1[C@H](Cn2nnc3ccccc3c2=O)CC[C@@H]1C(=O)c1ccc(OCCC2CCOCC2)cc1` is reported as 100% (cell-free assay; competition with immobilised ligand; 1 µM).
The remaining binding of `CN(CCCC(F)(F)F)c1nccc(-c2cnn3ncccc23)n1` is reported as 100% (binding; 1 µM).
`O=C(NCCCN1CCOCC1)c1ccc(Nc2ncc(Cl)c(-c3ccc(Cl)s3)n2)cc1` has a remaining binding of 8.9% (binding; competition with immobilised ligand; 1 µM).
For `COc1ccnn2ncc(-c3ccnc(N(C)C)n3)c12`, the remaining binding was 71% (binding; 1 µM).
For `COc1cnc(Nc2cccc(S(N)(=O)=O)c2)nc1N1CCN(c2ccccc2)CC1`, the remaining binding was 100% (binding; competition with immobilised ligand; 1 µM).
With `Cc1c[nH]c2nccc(Oc3c(F)cc(Nc4cc(Cl)nc(N)n4)cc3F)c12` the remaining binding was 90% (cell-free assay; competition with immobilised ligand; 0.1 µM).
The remaining binding of `C=CC(=O)N1CCC(C(=O)NCC(=O)N2CCN(c3nc(-c4cnc(N)nc4C(F)F)nc(N4CCOCC4)n3)CC2)CC1` is reported as 83% (binding; competition with immobilised ligand; 1 µM).
For `COc1cnc(Nc2cccc(S(N)(=O)=O)c2)nc1N1CCN(c2ccccc2)C(=O)C1`, the remaining binding was 100% (binding; competition with immobilised ligand; 1 µM).
With `NS(=O)(=O)c1cc(NC(=O)C2(c3ccccc3Cl)CC2)ccc1Oc1cccc(Cl)c1` the remaining binding was 88% (cell-free assay; competition with immobilised ligand; 1 µM).
`O=C(c1ccc(Nc2ncc(Cl)c(-c3ccc(Cl)s3)n2)cc1)N1CCC(N2CCCC2)CC1` gave a remaining binding of 0.15% (binding; competition with immobilised ligand; 1 µM).
